Source: ChEMBL document CHEMBL2010758, “Antidotes to anthrax lethal factor intoxication. Part 3: Evaluation of core structures and further modifications to the C2-side chain” (Bioorg Med Chem Lett, 2012)
Activity calls are given as the source filed them. The rule behind the calls is not given here.

Legend:
[1] = Lipophilicity, Log D of the compound; assay type: physicochemical; conditions: octanol/water
[2] = target: Matrix metalloproteinase-9 (Homo sapiens, UniProt P14780); experiment: Inhibition of MMP-9 using OmniMMP as substrate
Matrix metalloproteinase-9, sequence (P14780 whole entry): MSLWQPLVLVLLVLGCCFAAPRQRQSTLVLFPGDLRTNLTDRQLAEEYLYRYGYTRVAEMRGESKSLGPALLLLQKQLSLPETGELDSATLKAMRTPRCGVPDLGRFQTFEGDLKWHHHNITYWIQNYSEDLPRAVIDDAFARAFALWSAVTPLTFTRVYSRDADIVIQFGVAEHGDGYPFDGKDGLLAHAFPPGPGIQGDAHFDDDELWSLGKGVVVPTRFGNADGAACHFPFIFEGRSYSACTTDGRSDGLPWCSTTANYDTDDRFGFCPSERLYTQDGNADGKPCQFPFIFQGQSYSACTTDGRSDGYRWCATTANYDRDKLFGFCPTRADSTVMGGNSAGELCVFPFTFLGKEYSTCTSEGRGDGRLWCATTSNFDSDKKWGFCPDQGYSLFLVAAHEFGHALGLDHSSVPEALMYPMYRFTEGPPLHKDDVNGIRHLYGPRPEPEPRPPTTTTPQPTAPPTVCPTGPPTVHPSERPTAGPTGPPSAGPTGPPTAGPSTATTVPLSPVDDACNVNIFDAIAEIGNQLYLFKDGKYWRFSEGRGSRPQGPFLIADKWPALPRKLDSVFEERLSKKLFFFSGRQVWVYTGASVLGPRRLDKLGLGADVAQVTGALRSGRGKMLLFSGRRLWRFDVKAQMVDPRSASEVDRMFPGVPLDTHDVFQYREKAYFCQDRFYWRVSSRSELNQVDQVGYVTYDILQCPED

Rattus norvegicus [3] = experiment: Inhibition of Anthrax LT-induced toxicity in Fischer 344 rat assessed as increase in survival at 2.5 mg/kg, iv administered 20 to 30 mins after LT challenge; assay type: functional, organism-based; set-up: dose 2.5 mg/kg
Rattus norvegicus [4] = experiment: Inhibition of Anthrax LT-induced toxicity in Fischer 344 rat assessed as increase in survival at 5 mg/kg, iv administered 20 to 30 mins after LT challenge; assay type: functional, organism-based; set-up: dose 5 mg/kg
[5] = target: Matrix metalloproteinase-14 (Homo sapiens, UniProt P50281); experiment: Inhibition of MMP-14 using OmniMMP as substrate
Plasma = experiment: Stability in plasma assessed as compound remaining at 3 hrs; assay type: ADME, cell-free
Procedure, shortened: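 Compound incubated in plasma. Result given as percent of compound remaining at 3 hours.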

Stromelysin-1 = Stromelysin-1 (Homo sapiens, UniProt P08254); experiment: Inhibition of MMP-3 using OmniMMP as substrate
Stromelysin-1, sequence (P08254 whole entry): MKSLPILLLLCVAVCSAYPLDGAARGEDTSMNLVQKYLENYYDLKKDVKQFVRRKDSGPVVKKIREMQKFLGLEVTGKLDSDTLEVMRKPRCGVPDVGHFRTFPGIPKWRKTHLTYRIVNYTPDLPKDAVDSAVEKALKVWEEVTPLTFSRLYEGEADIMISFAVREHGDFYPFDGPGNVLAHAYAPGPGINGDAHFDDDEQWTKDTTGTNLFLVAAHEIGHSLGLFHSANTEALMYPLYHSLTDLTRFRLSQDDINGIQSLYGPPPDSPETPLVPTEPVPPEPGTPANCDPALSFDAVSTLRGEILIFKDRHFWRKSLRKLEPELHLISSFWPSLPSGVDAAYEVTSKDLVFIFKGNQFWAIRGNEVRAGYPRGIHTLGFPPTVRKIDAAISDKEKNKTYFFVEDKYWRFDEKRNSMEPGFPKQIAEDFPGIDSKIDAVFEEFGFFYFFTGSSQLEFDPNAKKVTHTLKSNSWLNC

[6] = target: Macrophage metalloelastase (Homo sapiens, UniProt P39900); experiment: Inhibition of MMP-12 using OmniMMP as substrate
Macrophage metalloelastase, sequence (P39900 whole entry): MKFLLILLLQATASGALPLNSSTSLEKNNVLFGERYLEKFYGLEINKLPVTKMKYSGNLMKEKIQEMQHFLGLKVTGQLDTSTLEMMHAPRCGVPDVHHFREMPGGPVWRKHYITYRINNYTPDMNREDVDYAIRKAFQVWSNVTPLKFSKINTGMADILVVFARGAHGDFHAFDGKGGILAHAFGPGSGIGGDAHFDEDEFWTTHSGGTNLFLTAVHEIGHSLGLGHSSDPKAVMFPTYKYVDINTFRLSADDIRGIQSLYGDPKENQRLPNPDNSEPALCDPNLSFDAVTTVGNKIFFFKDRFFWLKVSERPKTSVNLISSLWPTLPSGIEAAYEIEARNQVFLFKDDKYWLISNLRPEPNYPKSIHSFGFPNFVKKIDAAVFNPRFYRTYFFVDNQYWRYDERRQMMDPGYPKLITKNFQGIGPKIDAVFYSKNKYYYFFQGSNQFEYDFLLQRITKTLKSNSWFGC

Cytochrome P450 2D6 = Cytochrome P450 2D6 (Homo sapiens, UniProt P10635); experiment: Inhibition of CYP2D6; assay type: ADME
Cytochrome P450 2D6, sequence (P10635 whole entry): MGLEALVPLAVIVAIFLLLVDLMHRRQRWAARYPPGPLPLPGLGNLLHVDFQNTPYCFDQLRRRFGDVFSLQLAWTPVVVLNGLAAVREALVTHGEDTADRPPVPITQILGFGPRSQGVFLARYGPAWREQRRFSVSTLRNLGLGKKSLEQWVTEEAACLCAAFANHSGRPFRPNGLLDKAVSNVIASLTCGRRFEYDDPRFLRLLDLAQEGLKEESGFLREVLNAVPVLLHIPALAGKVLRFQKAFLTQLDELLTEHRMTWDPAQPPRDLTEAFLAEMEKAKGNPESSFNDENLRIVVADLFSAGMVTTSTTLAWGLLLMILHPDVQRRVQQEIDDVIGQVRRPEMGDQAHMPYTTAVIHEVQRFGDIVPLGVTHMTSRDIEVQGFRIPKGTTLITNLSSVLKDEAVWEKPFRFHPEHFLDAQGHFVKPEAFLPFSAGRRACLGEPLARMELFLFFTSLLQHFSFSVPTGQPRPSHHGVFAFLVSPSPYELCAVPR

[7] = Stability in rat liver microsomes assessed as compound remaining at 30 mins; assay type: ADME, Microsome; conditions: read-out: Stability
Procedure, shortened: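 Compound incubated with rat liver microsomes for 30 min. Result given as percent of parent compound remaining at t = 30 min.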

Interstitial collagenase = target: T1, Interstitial collagenase (Homo sapiens, UniProt P03956); experiment: Inhibition of MMP-1 using OmniMMP as substrate
T1 sequence (P03956 whole entry): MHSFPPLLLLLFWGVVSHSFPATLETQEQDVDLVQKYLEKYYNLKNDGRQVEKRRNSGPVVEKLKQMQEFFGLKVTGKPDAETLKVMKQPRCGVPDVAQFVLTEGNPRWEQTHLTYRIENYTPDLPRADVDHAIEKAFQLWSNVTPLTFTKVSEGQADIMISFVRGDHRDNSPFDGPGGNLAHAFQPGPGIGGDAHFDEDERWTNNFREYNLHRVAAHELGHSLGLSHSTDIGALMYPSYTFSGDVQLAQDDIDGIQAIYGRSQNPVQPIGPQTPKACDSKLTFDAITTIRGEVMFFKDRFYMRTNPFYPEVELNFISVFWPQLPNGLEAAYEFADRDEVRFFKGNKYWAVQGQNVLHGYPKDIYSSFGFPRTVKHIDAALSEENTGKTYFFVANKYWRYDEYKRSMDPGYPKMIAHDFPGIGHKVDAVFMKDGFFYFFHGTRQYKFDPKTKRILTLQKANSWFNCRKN

RAW264.7 = experiment: Cytotoxicity against mouse RAW264.7 cells by MTT assay; assay type: cell-based
[8] = target: Voltage-gated inwardly rectifying potassium channel KCNH2 (Homo sapiens, UniProt Q12809); experiment: Inhibition of human ERG by fluorescence polarization assay
Voltage-gated inwardly rectifying potassium channel KCNH2, sequence (Q12809 whole entry): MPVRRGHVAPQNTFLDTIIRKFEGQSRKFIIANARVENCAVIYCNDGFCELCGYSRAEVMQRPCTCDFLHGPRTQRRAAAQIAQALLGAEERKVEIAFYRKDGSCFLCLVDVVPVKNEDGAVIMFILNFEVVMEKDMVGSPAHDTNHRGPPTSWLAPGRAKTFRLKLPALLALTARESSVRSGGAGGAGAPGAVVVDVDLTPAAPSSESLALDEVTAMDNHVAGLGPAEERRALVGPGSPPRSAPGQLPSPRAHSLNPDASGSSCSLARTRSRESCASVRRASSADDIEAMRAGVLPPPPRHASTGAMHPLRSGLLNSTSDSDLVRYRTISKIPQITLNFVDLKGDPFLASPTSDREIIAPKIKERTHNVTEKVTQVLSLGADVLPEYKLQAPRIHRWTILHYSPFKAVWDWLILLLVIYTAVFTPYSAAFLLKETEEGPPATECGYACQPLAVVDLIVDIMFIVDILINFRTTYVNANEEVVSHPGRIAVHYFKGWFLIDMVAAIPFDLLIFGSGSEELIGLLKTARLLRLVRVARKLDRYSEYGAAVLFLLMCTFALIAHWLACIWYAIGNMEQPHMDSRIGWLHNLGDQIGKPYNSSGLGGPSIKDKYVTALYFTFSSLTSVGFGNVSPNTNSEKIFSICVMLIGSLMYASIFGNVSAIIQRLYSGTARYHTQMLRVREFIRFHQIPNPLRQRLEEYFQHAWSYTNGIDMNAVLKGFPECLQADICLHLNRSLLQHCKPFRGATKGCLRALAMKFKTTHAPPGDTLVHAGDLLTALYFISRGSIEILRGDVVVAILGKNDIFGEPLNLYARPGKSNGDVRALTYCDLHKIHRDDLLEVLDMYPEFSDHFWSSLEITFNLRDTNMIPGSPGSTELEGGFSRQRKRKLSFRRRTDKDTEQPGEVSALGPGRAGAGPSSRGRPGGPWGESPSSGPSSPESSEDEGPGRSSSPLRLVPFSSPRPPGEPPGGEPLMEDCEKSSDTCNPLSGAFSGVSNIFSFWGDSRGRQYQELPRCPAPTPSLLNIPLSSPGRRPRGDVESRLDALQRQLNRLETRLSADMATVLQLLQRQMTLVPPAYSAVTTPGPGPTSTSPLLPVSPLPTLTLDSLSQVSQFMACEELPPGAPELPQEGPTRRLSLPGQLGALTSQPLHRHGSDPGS

[9] = Stability of the compound in presence of UGT; assay type: ADME
Procedure, shortened: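 UGT (glucuronidation) stability assay, incubated for 30 min. Result given as percent of compound remaining at t = 30 min.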

Lethal factor = target: T2, Lethal factor (Bacillus anthracis, UniProt P15917); experiment: Inhibition of N-terminal 6-histine tagged Bacillus anthracis LF 263-C terminal catalytic domain using MCA-KKVYPYPME-Dap(Dnp)-NH2 as substrate after 4 hrs by FRET analysis
T2 sequence (P15917 whole entry): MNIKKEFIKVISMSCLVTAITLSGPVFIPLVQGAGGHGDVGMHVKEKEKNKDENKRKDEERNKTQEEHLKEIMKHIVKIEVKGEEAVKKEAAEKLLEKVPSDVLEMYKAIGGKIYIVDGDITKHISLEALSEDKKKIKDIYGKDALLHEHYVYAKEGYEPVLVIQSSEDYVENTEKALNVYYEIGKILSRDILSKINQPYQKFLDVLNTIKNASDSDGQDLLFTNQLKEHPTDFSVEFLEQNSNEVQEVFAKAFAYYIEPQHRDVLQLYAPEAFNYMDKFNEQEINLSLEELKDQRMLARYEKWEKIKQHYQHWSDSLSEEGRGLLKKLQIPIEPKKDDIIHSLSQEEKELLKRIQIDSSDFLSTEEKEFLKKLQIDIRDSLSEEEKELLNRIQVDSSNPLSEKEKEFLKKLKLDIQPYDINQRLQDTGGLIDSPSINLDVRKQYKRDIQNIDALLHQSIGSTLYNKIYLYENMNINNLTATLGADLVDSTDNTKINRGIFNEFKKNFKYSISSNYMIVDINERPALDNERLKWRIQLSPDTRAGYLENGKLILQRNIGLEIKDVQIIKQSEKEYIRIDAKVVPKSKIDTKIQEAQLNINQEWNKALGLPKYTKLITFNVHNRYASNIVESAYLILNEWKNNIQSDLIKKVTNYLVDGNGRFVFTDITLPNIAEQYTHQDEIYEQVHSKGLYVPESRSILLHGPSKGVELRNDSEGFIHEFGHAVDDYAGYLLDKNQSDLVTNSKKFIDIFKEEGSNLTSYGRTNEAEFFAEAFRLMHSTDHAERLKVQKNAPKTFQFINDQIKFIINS

Rattus norvegicus [10] = experiment: Inhibition of Anthrax LT-induced toxicity in Fischer 344 rat assessed as increase in survival at 1.25 mg/kg, iv administered 20 to 30 mins after LT challenge; assay type: functional, organism-based; set-up: dose 1.25 mg/kg
Oryctolagus cuniculus [11] = experiment: Terminal half life in NZW rabbit at 10 mg/kg, sc; assay type: ADME, organism-based; set-up: dose 10 mg/kg, route subcutaneous; conditions: in vivo
Procedure, shortened: (§1)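 Single subcutaneous dose of 10 mg/kg given to NZW rabbits in DMSO:PEG400:pH 6 citrate buffer (2:10:88). Plasma drug levels were followed over time, including a 12 h sample. Tmax, Cmax, terminal (β) half-life and AUC to infinity were derived from the plasma concentration–time profile.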

Oryctolagus cuniculus [12] = experiment: Cmax in NZW rabbit at 10 mg/kg, sc; assay type: ADME, organism-based; set-up: dose 10 mg/kg, route subcutaneous; conditions: in vivo; procedure, shortened: as §1
[13] = Plasma concentration in NZW rabbit at 10 mg/kg, sc at 12 hrs; assay type: ADME, organism-based, Oryctolagus cuniculus; set-up: dose 10 mg/kg, route subcutaneous; procedure, shortened: as §1
Oryctolagus cuniculus [14] = experiment: Tmax in NZW rabbit at 10 mg/kg, sc; assay type: ADME, organism-based; set-up: dose 10 mg/kg, route subcutaneous; conditions: in vivo; procedure, shortened: as §1
Oryctolagus cuniculus [15] = experiment: AUC (infinity) in NZW rabbit at 10 mg/kg, sc; assay type: ADME, organism-based, Plasma; set-up: time infinity, dose 10 mg/kg, route subcutaneous; conditions: in vivo; procedure, shortened: as §1

Row | SMILES | logD [1] | Ki [2] [µM] | inhibition (Rattus norvegicus [3]) | Survival increase (active/not active) (Rattus norvegicus [4]) | Ki [5] [µM] | Stability (Plasma) [%] | Ki (Stromelysin-1) [µM] | Ki [6] [µM] | IC50 (Cytochrome P450 2D6) [µM] | remaining at 0.5 h [7] [%] | Ki (Interstitial collagenase) [µM] | CC50 (RAW264.7) [µM] | Stability [9] [%] | Ki (Lethal factor) [nM] | further results
1 | Cc1cc(N[C@H](CCCCNCc2ccc(F)cc2)C(=O)NO)cc(C)c1F | 2.3 | > 50 | Active | Active | > 50 | 90 | > 50 | > 50 | 1.35 | 60 | > 50 | 61 | 38 |  | IC50 [8]: 1.23 µM
2 | CO[C@H](C[C@H](CCCCNCc1ccc(F)cc1)C(=O)NO)c1ccc(F)cc1 | 2.4 | 21 |  | Active | > 50 |  | > 50 | 2.3 |  | 91 | 33 | 55 | 99 |  | 
3 | Cc1cc(O[C@H](CCCCNCc2ccc(F)cc2)C(=O)NO)cc(C)c1F | 3.1 | > 50 |  | inactive | > 50 | 61 | > 50 | > 50 | 0.23 | 3 | > 50 | 26 | 76 |  | IC50 [8]: 0.79 µM
4 | Cc1cc(C[C@H](CCCCNCc2ccc(F)cc2)C(=O)NO)cc(C)c1F | 2.2 | > 50 | Active | Active | > 50 | 100 | > 50 | > 50 | 0.02 | 18 | > 50 | 16 | 79 |  | IC50 [8]: 4.65 µM
5 | Cc1cc(C[C@H](CCCCN[C@H](C)c2ccc(F)cc2)C(=O)NO)cc(C)c1F |  |  |  |  |  |  |  |  |  |  |  |  |  | 0.3 | 
6 | Cc1cc(C[C@H](CCCCN[C@@H](C)c2ccc(F)cc2)C(=O)NO)cc(C)c1F |  |  |  |  |  |  |  |  |  |  |  |  |  | 0.49 | 
7 | CC[C@@H](NCCCC[C@@H](Cc1cc(C)c(F)c(C)c1)C(=O)NO)c1ccc(F)cc1 |  |  |  |  |  |  |  |  |  |  |  |  |  | 0.04 | 
8 | CC[C@H](NCCCC[C@@H](Cc1cc(C)c(F)c(C)c1)C(=O)NO)c1ccc(F)cc1 |  |  |  |  |  |  |  |  |  |  |  |  |  | 0.11 | 
9 | Cc1cc(C[C@H](CCCCN[C@H](CC(C)C)c2ccc(F)cc2)C(=O)NO)cc(C)c1F |  |  |  |  |  |  |  |  |  |  |  |  |  | 0.23 | 
10 | Cc1cc(C[C@H](CCCCN[C@@H](CC(C)C)c2ccc(F)cc2)C(=O)NO)cc(C)c1F |  |  |  |  |  |  |  |  |  |  |  |  |  | 1.3 | 
11 | Cc1cc(C[C@H](CCCCN[C@H](Cc2ccccc2)c2ccc(F)cc2)C(=O)NO)cc(C)c1F |  |  |  |  |  |  |  |  |  |  |  |  |  | 0.6 | 
12 | Cc1cc(C[C@H](CCCCN[C@@H](Cc2ccccc2)c2ccc(F)cc2)C(=O)NO)cc(C)c1F |  |  |  |  |  |  |  |  |  |  |  |  |  | 2 | 
13 | CCC(NCCCC[C@@H](Cc1cc(C)c(F)c(C)c1)C(=O)NO)c1ccc(F)cc1 (mixture of isomers) | 2.9 | > 50 | Active | Active | > 50 | 95 | > 50 | > 50 | 0.08 | 55 | > 50 | 15 | 100 | 0.31 | inhibition (Rattus norvegicus [10]): Active
14 | CCC(NCCCC[C@@H](Nc1cc(C)c(F)c(C)c1)C(=O)NO)c1ccc(F)cc1 (mixture of isomers) | 3.3 | > 50 | Active | Active | > 50 | 84 | > 50 | > 50 | 0.24 | 75 | > 50 | 32 | 74 | 0.17 | inhibition (Rattus norvegicus [10]): inactive; IC50 [8]: 0.95 µM
15 | CCC(NCCCC[C@@H](Oc1cc(C)c(F)c(C)c1)C(=O)NO)c1ccc(F)cc1 (mixture of isomers) | 3.3 | > 50 |  | Active | > 50 | 38 | > 50 | > 50 |  | 7 | > 50 | 21 | 75 | 1 | 
16 | CCC(NCCCC[C@@H](C[C@@H](OC)c1ccc(F)cc1)C(=O)NO)c1ccc(F)cc1 (mixture of isomers) | 2.9 | 11 | Active | Active | > 50 | 94 | 31 | 12 | 0.16 | 75 | 47 | 35 | 100 | 0.27 | beta t1/2 (Oryctolagus cuniculus [11]): 5.3 h; Cmax (Oryctolagus cuniculus [12]): 1.3 µM; concentration at 12 h [13]: 0.079 µM; Tmax (Oryctolagus cuniculus [14]): 0.3 h; AUC (Oryctolagus cuniculus [15]): 2.6376 µg·h/mL
